The values that follow come from ChEMBL document CHEMBL1127358 (J Med Chem, 1994).

The target of assay [1] is T1, Muscarinic acetylcholine receptor M3 (Cavia porcellus, UniProt Q8VH26). The assay is described as follows: Antagonistic activity against M3 muscarinic receptor in guinea pig left ileum derived by plotting log(DR - 1) vs log[antagonist]; inactive up to a concentration of 10. The class given is functional, tissue-based. Conditions: read-out: pA2 (converted). The method in brief:
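Guinea pig ileum segments at 37 °C in Tyrode solution, isotonic recording. Carbachol dose–response curves were run before and after 60 min antagonist incubation. Compounds were tested up to 10 μM antagonist, and inactivity was scored up to that concentration.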

Assay [2] relates to Muscarinic acetylcholine receptors M2 & M3 (Cavia porcellus). The assay can be described thus: Selectivity ratio is the antilog of the difference between the pA2 values at guinea pig left atrium and ileum muscarinic receptors.
Assay [3] has as its target Muscarinic acetylcholine receptor M2 (Cavia porcellus). The assay can be described thus: Antagonistic activity against M2 muscarinic receptor in guinea pig left atrium derived by plotting log(DR - 1) vs log[antagonist]. To be noted: read-out: pA2 (converted).
For assay [4], the target named is Muscarinic acetylcholine receptor M3 (Rattus norvegicus, UniProt P08483). The assay is described as follows: Tested for affinity constant against M3 muscarinic receptor in rat submaxillary gland using [3H]NMS. It is filed as tissue-based.
Assay [5] concerns the target T2, Muscarinic acetylcholine receptor M2 (Rattus norvegicus, UniProt P10980).
T2 sequence (P10980 whole entry): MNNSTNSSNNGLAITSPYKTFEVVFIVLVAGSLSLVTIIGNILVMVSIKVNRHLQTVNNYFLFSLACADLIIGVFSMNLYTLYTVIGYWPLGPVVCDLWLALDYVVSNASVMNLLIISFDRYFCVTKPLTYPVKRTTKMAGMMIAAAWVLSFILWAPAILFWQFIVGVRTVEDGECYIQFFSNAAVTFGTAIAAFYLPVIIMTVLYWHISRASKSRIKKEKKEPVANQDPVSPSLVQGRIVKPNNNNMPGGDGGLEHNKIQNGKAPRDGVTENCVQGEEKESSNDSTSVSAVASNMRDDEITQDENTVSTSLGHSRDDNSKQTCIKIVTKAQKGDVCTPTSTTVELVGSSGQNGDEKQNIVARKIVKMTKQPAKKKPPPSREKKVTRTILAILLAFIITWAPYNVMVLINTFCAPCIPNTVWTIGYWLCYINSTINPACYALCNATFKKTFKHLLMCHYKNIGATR
The assay is described as follows: Tested for affinity constant against M2 muscarinic receptor rat heart using [3H]-NMS.

The nature of assay [6]: Tested for affinity constant against M4 muscarinic receptor in NG 108-15 cell homogenates using [3H]NMS. The class given is cell-based.
The target of assay [7] is T3, Muscarinic acetylcholine receptor M1 (Rattus norvegicus, UniProt P08482).
T3 sequence (P08482 whole entry): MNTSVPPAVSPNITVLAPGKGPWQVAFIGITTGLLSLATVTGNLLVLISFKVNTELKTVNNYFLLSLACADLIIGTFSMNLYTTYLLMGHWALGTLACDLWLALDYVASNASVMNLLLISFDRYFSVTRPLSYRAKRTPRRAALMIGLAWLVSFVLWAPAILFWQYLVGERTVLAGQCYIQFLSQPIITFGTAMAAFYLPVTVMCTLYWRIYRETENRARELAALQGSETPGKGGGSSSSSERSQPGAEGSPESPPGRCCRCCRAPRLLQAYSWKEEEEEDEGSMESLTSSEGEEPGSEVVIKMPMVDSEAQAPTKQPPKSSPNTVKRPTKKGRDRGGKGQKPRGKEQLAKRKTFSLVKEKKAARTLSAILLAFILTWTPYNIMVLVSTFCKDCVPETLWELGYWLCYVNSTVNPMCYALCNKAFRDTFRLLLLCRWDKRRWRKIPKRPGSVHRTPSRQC
The assay can be described thus: Tested for affinity constant against M1 muscarinic receptor in rat cortex using [3H]pirenzepine.

Assay [8] has as its target T1, Muscarinic acetylcholine receptor M3. The assay is described as follows: Antagonistic activity against M3 muscarinic receptor in guinea pig left ileum derived by plotting log(DR - 1) vs log[antagonist]. The class given is functional, tissue-based. Conditions: read-out: pA2 (converted). A digest of the protocol:
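Guinea pig tissue. Ileum: terminal segments about 2 cm, 1 g tension, 37 °C, Tyrode solution, isotonic recording. Carbachol dose–response curves (0.01–0.5 μM) at 30 min intervals, second curve as control. Repeated after 60 min antagonist incubation. Dose ratios at agonist EC50, one to six antagonist concentrations, each tested 4–8 times. pA2 from Schild plot of log(DR−1); mean ± SE.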

The target in assay [9] is Muscarinic acetylcholine receptor M3 (Rattus norvegicus) (UniProt P08483). The assay is described as follows: Inhibitory activity against M3 muscarinic receptor binding in rat submaxillary gland by [3H]NMS at 10 uM concentration. The class given is tissue-based. A digest of the protocol: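 Rat submaxillary gland homogenate. […] Nonspecific binding defined with 10 μM atropine. Percent inhibition of specific binding scored, with IC50 not derivable when inhibition stayed below 50%.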

Molecules are shown by their SMILES.

T1 sequence (Q8VH26 whole entry): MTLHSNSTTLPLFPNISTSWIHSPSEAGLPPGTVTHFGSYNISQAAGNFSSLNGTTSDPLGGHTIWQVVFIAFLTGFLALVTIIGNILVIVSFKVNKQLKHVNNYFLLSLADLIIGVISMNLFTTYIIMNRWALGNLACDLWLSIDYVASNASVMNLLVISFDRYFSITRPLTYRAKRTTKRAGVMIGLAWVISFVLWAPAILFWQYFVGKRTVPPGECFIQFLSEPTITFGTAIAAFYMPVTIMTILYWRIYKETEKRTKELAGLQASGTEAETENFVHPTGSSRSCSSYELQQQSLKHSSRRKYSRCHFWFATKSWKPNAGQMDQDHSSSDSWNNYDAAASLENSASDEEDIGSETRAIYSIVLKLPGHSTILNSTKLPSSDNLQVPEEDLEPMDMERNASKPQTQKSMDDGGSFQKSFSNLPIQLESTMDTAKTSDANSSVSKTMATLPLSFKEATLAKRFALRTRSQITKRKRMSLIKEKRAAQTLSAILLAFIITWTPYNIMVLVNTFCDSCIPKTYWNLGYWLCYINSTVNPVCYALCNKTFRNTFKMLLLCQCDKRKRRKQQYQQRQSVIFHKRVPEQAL
Chain of Muscarinic acetylcholine receptor M3 (Rattus norvegicus, UniProt P08483) (P08483 whole entry): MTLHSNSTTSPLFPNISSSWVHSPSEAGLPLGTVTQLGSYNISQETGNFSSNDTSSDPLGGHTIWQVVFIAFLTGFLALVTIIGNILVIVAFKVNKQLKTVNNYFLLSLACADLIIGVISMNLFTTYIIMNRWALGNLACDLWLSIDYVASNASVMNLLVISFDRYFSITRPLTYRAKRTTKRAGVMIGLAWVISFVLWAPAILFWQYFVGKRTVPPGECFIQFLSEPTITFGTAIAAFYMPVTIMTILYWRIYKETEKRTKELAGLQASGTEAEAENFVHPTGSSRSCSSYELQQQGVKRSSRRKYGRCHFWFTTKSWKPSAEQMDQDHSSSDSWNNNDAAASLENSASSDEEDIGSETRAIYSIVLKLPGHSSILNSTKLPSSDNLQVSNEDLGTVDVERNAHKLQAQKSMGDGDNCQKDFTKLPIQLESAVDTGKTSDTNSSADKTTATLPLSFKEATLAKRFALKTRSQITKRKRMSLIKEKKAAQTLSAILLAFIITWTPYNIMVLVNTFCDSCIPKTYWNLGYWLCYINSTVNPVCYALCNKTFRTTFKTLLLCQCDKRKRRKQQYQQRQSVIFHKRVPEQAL
Chain of Muscarinic acetylcholine receptor M3 (Rattus norvegicus) (P08483 whole entry, looked up): as the sequence (P08483 whole entry) above

Regarding `CCN(CC)CCCCCCNCc1ccccc1OC`, the Kb in assay [1] was > 10000 nM; in assay [3], 2510 nM. The Ratio in assay [2] is > 4.
As for `CN(CCCCCCCCN(C)CCCCCCNCC(=O)N1c2ccccc2C(=O)Nc2cccnc21)CCCCCCNCC(=O)N1c2ccccc2C(=O)Nc2cccnc21`, the inhibitory constant (Ki) is 174 nM in [4], 2.4 nM in assay [5] and 1.7 nM in assay [7]. In addition, the “Log Ki” value in assay [6] is -8.52.
For the molecule `COc1ccccc1CNCCCCCCN(C)CCCCCCCCN(C)CCCCCCN(CC(=O)N1c2ccccc2C(=O)Nc2cccnc21)CC(=O)N1c2ccccc2C(=O)Nc2cccnc21.O=C(O)C(=O)O.O=C(O)C(=O)O.O=C(O)C(=O)O.O=C(O)C(=O)O`, the Kb in assay [8] is 447 nM; in assay [3], 4.57 nM. The Ki in assay [4] was 2510 nM; in assay [5], 18.6 nM; in assay [7], 15.8 nM. Also, the Ratio in assay [2] came to 98. In addition, the “Log Ki” value in assay [6] is on record as -7.9.
Turning to `COc1ccccc1CNCCCCCCN(C)CCCCCCCCN(C)CCCCCCNCC(=O)N1c2ccccc2C(=O)Nc2cccnc21`, the Kb in [8] is 575 nM; in assay [3] it was 3.09 nM. In addition, the Ki in [4] is 794 nM; in assay [5], 1.7 nM; in [7], 28.2 nM. The Ratio in assay [2] turned out to be 190. In addition, the “Log Ki” value in assay [6] was -7.24.
With `COc1ccccc1CNCCCCCCNCCCCCCCCNCCCCCCNCc1ccccc1OC` [METHOCTRAMINE], the “Log Ki” value in assay [6] is listed as -7.58.
Take `COc1ccccc1CN(CCCCCCN(C)CCCCCCCCN(C)CCCCCCN(CC(=O)N1c2ccccc2C(=O)Nc2cccnc21)Cc1ccccc1OC)CC(=O)N1c2ccccc2C(=O)Nc2cccnc21.O=C(O)C(=O)O.O=C(O)C(=O)O.O=C(O)C(=O)O.O=C(O)C(=O)O`: the Kb is 2040 nM in [8] and 47.9 nM in assay [3]. Further, the Ki is 251 nM in assay [4], 3.72 nM in [5] and 1.26 nM in [7]. In addition, in assay [2], the Ratio was found to be 26. For the same molecule, the “Log Ki” value in [6] is given as -7.8.
In the case of `CCN(CC)CCCCC1CCN(CC(=O)N2c3ccccc3C(=O)Nc3cccnc32)CC1`, the Kb in [8] is 100 nM. In addition, the inhibition constant (Ki) in [4] is 251 nM; in assay [7], 105 nM. In assay [6], the “Log Ki” value was -7.82.
For the molecule `CCN(CC)CCCCCCN(CC(=O)N1c2ccccc2C(=O)Nc2cccnc21)Cc1ccccc1OC`, the Kb was 1260 nM in assay [8] and 178 nM in [3]. For the same molecule, the Ratio in assay [2] is 7.
For the molecule `CCN(CC)CCCCCCN(CC(=O)N1c2ccccc2C(=O)Nc2cccnc21)CC(=O)N1c2ccccc2C(=O)Nc2cccnc21`, the Kb in assay [1] was > 10000 nM; in assay [3], 1050 nM. Also, in assay [2], the Ratio is > 10.
Turning to `CN(CCCCCCCCN(C)CCCCCCN(CC(=O)N1c2ccccc2C(=O)Nc2cccnc21)CC(=O)N1c2ccccc2C(=O)Nc2cccnc21)CCCCCCNCC(=O)N1c2ccccc2C(=O)Nc2cccnc21` [TRIPITRAMINE], in assay [6], the “Log Ki” value is listed as -7.93.
For `CCN(CC)CCCCCCNCC(=O)N1c2ccccc2C(=O)Nc2cccnc21`, the Kb in [8] was 832 nM; in assay [3], 251 nM. Moreover, the Ratio in assay [2] worked out at 3.
Turning to `CN(CCCCCCN)CCCCCCCCN(C)CCCCCCNCC(=O)N1c2ccccc2C(=O)Nc2cccnc21`, the Kb in assay [8] was 661 nM. The results for the inhibition constant Ki in assay [4] and in assay [7] were 468 nM and 2.69 nM, respectively. The “Log Ki” value in [6] is reported as -7.74.
`CN(CCCCCCN)CCCCCCCCN(C)CCCCCCN(CC(=O)N1c2ccccc2C(=O)Nc2cccnc21)CC(=O)N1c2ccccc2C(=O)Nc2cccnc21.O=C(O)C(=O)O.O=C(O)C(=O)O.O=C(O)C(=O)O.O=C(O)C(=O)O`: the Kb in assay [8] was 1550 nM; in [3], 5.89 nM. Besides, the figures for the Ki in assay [4], in assay [5] and in assay [7] were 6760 nM, 12.9 nM and 2.51 nM, respectively. In addition, the Ratio in assay [2] is 260. Further, in assay [6], the “Log Ki” value is on record as -6.72.
For the molecule `CN(CCCCCCCCN(C)CCCCCCN(CC(=O)N1c2ccccc2C(=O)Nc2cccnc21)CC(=O)N1c2ccccc2C(=O)Nc2cccnc21)CCCCCCN(CC(=O)N1c2ccccc2C(=O)Nc2cccnc21)CC(=O)N1c2ccccc2C(=O)Nc2cccnc21.O=C(O)C(=O)O.O=C(O)C(=O)O.O=C(O)C(=O)O.O=C(O)C(=O)O`, the Kb in assay [8] was 759 nM; in assay [3], 15.5 nM. Besides, the inhibition constant (Ki) is 155 nM in assay [4], 21.9 nM in [5] and 4.79 nM in assay [7]. The Ratio in assay [2] is 49. Moreover, the “Log Ki” value in [6] is given as -7.05.
Turning to `CCCCN(CC(=O)N1c2ccccc2C(=O)Nc2cccnc21)CC(=O)N1c2ccccc2C(=O)Nc2cccnc21`, the Kb in [1] was > 10000 nM; in [3], 1580 nM. In addition, the Ratio in assay [2] was > 6.
For the molecule `COc1ccccc1CN(CCCCCCN(C)CCCCCCCCN(C)CCCCCCNCC(=O)N1c2ccccc2C(=O)Nc2cccnc21)CC(=O)N1c2ccccc2C(=O)Nc2cccnc21.O=C(O)C(=O)O.O=C(O)C(=O)O.O=C(O)C(=O)O.O=C(O)C(=O)O`, the Kb in assay [8] was 417 nM; in [3] it was 1.58 nM. Also, the figures for the inhibitory constant (Ki) in assay [5] and in assay [7] were 1.58 nM and 1.86 nM, respectively. In addition, the inhibition in [9] was < 50%. Also, the Ratio in assay [2] was 260. The “Log Ki” value in assay [6] is reported as -8.22.
`COc1ccccc1CNCCCCCCNCCCCCCCCNCCCCCCN`: the Kb in assay [8] was 1550 nM; in assay [3], 91.2 nM. The Ratio in assay [2] is 17.
Take `COc1ccccc1CNCCCCCCN(C)CCCCCCCCN(C)CCCCCCNCc1ccccc1OC`: the Ratio in [2] is 48.
For the molecule `CN(CCCCCCN)CCCCCCCCN(C)CCCCCCN`, the figures for the Kb in assay [8] and in assay [3] were 7590 nM and 282 nM, respectively. Further, in assay [2], the Ratio is 27.
